Data set [1] can be described thus: Second-order rate constant for acyl-interchange reactions between glutathione and the compound. The class given is ADME. The method, boiled down:
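Cell-free reaction with glutathione in 0.1 M potassium phosphate, pH 7.5, 5% ethanol, 25 °C. Under pseudo-first-order conditions (≥10-fold glutathione excess), derived from the first-order loss of reactants followed spectrophotometrically. For the slow ester analogue, taken instead from the initial rate of product appearance (~0.1% reaction) with 15-fold glutathione excess, followed by reverse-phase HPLC.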

Data set [2] deals with L1210. Description: Concentration producing 50% growth inhibition of L1210 cells. The class given is functional. Particulars: Mus musculus. The method, boiled down: (§1)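 Murine L1210 leukemia cells (NCI tumor repository) in log phase, kept in RPMI 1640 with […], 10% heat-inactivated fetal calf serum and gentamycin (10 µg/mL), 37 °C, 5% CO2. Seeded at 5000 cells/well with at least five drug levels in triplicate. Fresh drug added every 12 h. Cell density counted by Coulter Counter after 48 h. Percentage growth taken against time-zero and no-drug counts. Values interpolated from dose-response curves; mean and SD of three experiments on different days.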

Data set [3] concerns L1210. Description: Concentration producing 100% tumor growth inhibition of L1210 cells. It is filed as functional. The note with it: Mus musculus. The method, boiled down:
as §1

Data set [4] relates to L1210. Description: Concentration required to kill 50% L1210 cells. It is filed as ADME, cell-based. Particulars: mouse. The method, boiled down: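 Mouse L1210 leukemia cells in log growth, RPMI 1640 with 10% heat-inactivated fetal calf serum and gentamycin (10 µg/mL), 37 °C, 5% CO2. Seeded at 5000 cells/well with at least five drug levels in triplicate. Fresh drug added every 12 h. Cell density counted by Coulter Counter after 48 h, viability by trypan blue. LC50 (50% cell killing) interpolated from dose-response curve; three experiments on different days.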

The subject of data set [5] is L1210. In words: Rate constant from the plots of initial rates of disappearance of the drug inside L1210 cells versus extracellular concentration of prodrug. The class given is functional, Mus musculus. The note with it: in the assay text read “appearance” for “disappearance”. In outline: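 L1210 suspensions (~1.5 × 10^6 cells/mL) in RPMI 1640/10% heat-inactivated FCS with gentamycin, 37 °C, were given fixed prodrug levels. Aliquots taken over time were spun through silicone oil. Pellets were extracted with 70% ethanol and the glutathione conjugate was measured by C18 reverse-phase HPLC at 260 nm against standard curves. The constant is the slope of initial intracellular appearance rate versus extracellular prodrug concentration.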

What is called GI50 is the concentration at which growth is held to half of that of the control. A higher GI50 goes with lower sensitivity of the cells. Usually TGI stands for the concentration giving total growth inhibition. The low end stands for greater sensitivity of the cells, the high end for lower sensitivity of the cells. The LC50 is the concentration lethal to half of the exposed cells or organisms.

On to `CC[S+]([O-])C(=O)N(C)c1ccc(Cl)cc1` (stereo unspecified), for which the k2 in data set [1] amounted to 0.14 mM⁻¹ min⁻¹.
Turning to `Cl.NC(CCC(=O)NC(CSC(=O)N(O)c1ccc(Cl)cc1)C(=O)NCC(=O)OC1CCCC1)C(=O)OC1CCCC1` (stereo unspecified), the GI50 in the data set on L1210 [2] came out at 3.4 µM. Also, net growth in the data set on L1210 [3] stopped (TGI) at 5.3 µM. Besides, the LC50 with L1210 [4] was 8.3 µM. Besides, the Rate constant in the data set on L1210 [5] came out at 0.59 min⁻¹.
`CCOC(=O)CNC(=O)C(CSC(=O)N(O)c1ccc(Cl)cc1)NC(=O)CCC(N)C(=O)OCC.Cl` (stereo unspecified) had a GI50 in the data set with L1210 [2] of 7 µM. Moreover, net growth with L1210 [3] stopped (TGI) at 27 µM. This molecule also yielded an LC50 with L1210 [4] of 54 µM. The Rate constant in the data set on L1210 [5] turned out to be 0.1 min⁻¹.
In turn, `CC[S+]([O-])C(=O)N(O)c1ccc(Cl)cc1` (stereo unspecified) gave a k2 in data set [1] of 1.84 mM⁻¹ min⁻¹. In addition, it took 0.5 µM to inhibit growth in the data set on L1210 [2] by half (GI50). Moreover, the TGI in the data set with L1210 [3] turned out to be 3.9 µM. The LC50 in the data set with L1210 [4] was found to be 13 µM. In addition, the Rate constant with L1210 [5] was found to be 1.41 min⁻¹.
In the case of `CC[S+]([O-])C(=O)N(C)O` (stereo unspecified), the k2 in data set [1] is 0.59 mM⁻¹ min⁻¹.
`CCSC(=O)N(O)c1ccc(Cl)cc1` yielded a k2 in data set [1] of 3.5e-07 mM⁻¹ min⁻¹.

The record behind these values is ChEMBL document CHEMBL1132215, “A new method for rapidly generating inhibitors of glyoxalase I inside tumor cells using S-(N-aryl-N-hydroxycarbamoyl)ethylsulfoxides” (J Med Chem, 1999).
